# Source: ChEMBL document CHEMBL3085696, “Aurora isoform selectivity: design and synthesis of imidazo[4,5-b]pyridine derivatives as highly selective inhibitors of Aurora-A kinase in cells” (J Med Chem, 2013)
# Biological target: T1, Receptor-type tyrosine-protein kinase FLT3 (Homo sapiens, UniProt P36888)
# T1 sequence (P36888 whole entry): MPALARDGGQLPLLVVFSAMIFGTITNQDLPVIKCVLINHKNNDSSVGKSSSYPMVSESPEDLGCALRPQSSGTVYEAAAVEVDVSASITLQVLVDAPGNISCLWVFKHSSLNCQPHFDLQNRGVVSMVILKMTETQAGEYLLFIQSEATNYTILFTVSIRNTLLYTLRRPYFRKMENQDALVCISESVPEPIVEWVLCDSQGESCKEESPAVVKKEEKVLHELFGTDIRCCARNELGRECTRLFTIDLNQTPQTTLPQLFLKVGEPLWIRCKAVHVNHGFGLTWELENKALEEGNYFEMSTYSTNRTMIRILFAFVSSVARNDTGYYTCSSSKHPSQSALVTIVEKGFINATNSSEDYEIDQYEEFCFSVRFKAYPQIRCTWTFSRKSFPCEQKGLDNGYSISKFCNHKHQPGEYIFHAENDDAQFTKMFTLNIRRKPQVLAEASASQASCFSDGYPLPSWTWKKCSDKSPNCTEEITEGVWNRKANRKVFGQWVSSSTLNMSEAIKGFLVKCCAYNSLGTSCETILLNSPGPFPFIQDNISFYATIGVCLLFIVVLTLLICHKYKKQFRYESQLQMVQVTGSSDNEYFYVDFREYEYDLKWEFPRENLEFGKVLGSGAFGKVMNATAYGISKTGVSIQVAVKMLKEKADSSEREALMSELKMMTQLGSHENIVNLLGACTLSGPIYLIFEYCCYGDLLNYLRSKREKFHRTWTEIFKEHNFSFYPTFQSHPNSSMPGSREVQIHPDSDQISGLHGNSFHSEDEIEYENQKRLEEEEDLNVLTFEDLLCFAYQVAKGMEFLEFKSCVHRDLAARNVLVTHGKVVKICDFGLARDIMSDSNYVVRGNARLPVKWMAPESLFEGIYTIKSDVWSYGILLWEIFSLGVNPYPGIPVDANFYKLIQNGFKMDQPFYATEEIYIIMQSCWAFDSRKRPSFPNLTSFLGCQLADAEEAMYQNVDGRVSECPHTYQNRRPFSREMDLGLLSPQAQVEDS
# Assay: Inhibition of FLT3 (unknown origin) at 1 uM
# How it was run: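 Single-concentration (1 μM) profiling within a 110-kinase selectivity panel; activity expressed as percent inhibition of each kinase.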
structure (smiles),measurement,value
Cc1nn(C)cc1-c1nc2c(Oc3ccc(C(=O)Nc4ccccc4)cc3)c(Cl)cnc2[nH]1,IC50,162 nM
